Experimental data gathered from unrelated publications.
Each line is one published result; the experiments were not run side by side.
Target: MAP/microtubule affinity-regulating kinase 3 (MARK3, Homo sapiens, UniProt P27448)
Effect on: enzyme activity
Mode: inhibitor

CC(C)(C)C(=O)c1sc(NC2CCCCC2)nc1N
remaining activity (10 µM): 112%

O=C(Nc1cnn(-c2csc(C(=O)NC3COC3)c2)c1)Nc1c(F)cccc1Cl
remaining activity (5 µM): 99.3%

NS(=O)(=O)c1ccc(CNc2nc(Nc3cccc(CN4CCOCC4)c3)ncc2Br)cc1
remaining activity (radiometric; 1 µM): 68%

CC(C)(C)c1nc2c(s1)c1nc(N)ncc1c1ccc(NS(=O)(=O)c3c(F)cccc3F)c(F)c12
remaining activity (radiometric; 1 µM): 99%

CC(C)(O)[C@H]1CC[C@H](Nc2ccc3ncc(-c4cccc(C(F)(F)F)c4)n3n2)CC1
remaining activity (1 µM): 101%

Cc1sc(C(=O)NC2COC2)cc1-n1cc(NC(=O)Nc2c(F)cccc2Cl)cn1
remaining activity (10 µM): 102%

COc1cc(Cl)c(C(=O)N[C@@H](CN[C@H]2CC[C@@H](N)CC2)Cc2ccc(C#N)cc2)cc1-c1ccc(CN[C@H](C)c2ccc(C)cc2)o1
remaining activity (1 µM): 98%

FC(F)c1nc2ccccc2n1-c1nc(N2CCOCC2)nc(N2CCOCC2)n1
remaining activity (10 µM): 94%

NS(=O)(=O)c1ccc(CNc2ccnc(Nc3cccc(NC(=O)N4CCCC4)c3)n2)cc1
remaining activity (radiometric; 1 µM): 115%

Cn1c(=O)n(-c2ccc(C(C)(C)C#N)cc2)c2c3cc(-c4cnc5ccccc5c4)ccc3ncc21
remaining activity (10 µM): 100%

Brc1cnc(Nc2cccc(CN3CCOCC3)c2)nc1NCCc1c[nH]cn1
remaining activity (radiometric; 1 µM): 16%

CC(C)(C)c1nc(-c2cccc(NS(=O)(=O)c3c(F)cccc3F)c2F)c(-c2ccnc(N)n2)s1
remaining activity (radiometric; 1 µM): 96%

NS(=O)(=O)c1ccc(CNc2nc(Nc3cccc(NC(=O)N4CCCC4)c3)ncc2C2CC2)cc1
remaining activity (radiometric; 1 µM): 112%

COc1cc(Nc2cnc(C#N)c(O[C@H](C)CN(C)C)n2)ncc1-c1cnn(C)c1
remaining activity (radiometric; 1 µM): 98%

Nc1nc(NC2CCCCC2)sc1C(=O)c1ccccc1
remaining activity (10 µM): 100%

Cc1nn(CC(F)(F)F)cc1Nc1ncc(Br)c(NCc2ccc(S(N)(=O)=O)cc2)n1
remaining activity (radiometric; 1 µM): 105%

Cc1ccc(C(=O)Nc2ccc(CN3CCN(C)CC3)c(C(F)(F)F)c2)cc1C#Cc1cnc2cccnn12
remaining activity (23.5 nM): 83%
